Assay outcomes (PubChem)
Rows were chosen to be rich in hits. Some 2.1% of all compounds tested hit in one or more screens of this group.
BaF3 parental = parental Ba/F3 cell viability inhibition, counter-screen for JAK2V617F inhibitor project, murine pro-B, CellTiter-Glo luminescence | CellTiter-Glo ATP luminescence | inhibition, % at 5.6 µM | actives 1.1% (n = 220,000);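 active = inhibition above a per-campaign cutoff, the mean inhibition of all tested compounds plus 3 SD, cut at about 27% in these data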;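 note: 0% = DMSO wells and 100% = JAK Inhibitor I control wells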
IEC-6 tox = cytotoxicity in IEC-6 intestinal epithelial cells, primary screen, cytotoxicity control for KLF5 inhibitor project, cell-based, luminescence; actives 0.78% (n = 290,000); IEC-6 cytotoxicity, luminescence viability; inhibition, % at 5 µM; in the data active = inhibition above about 22%;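 note: 0% = plate median of test compound wells and 100% = cytotoxic reference compound wells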
Ba/F3 V617F tox = reduced viability of JAK2V617F-dependent Ba/F3 cells, primary screen, JAK2V617F inhibitor project, cell-based, Ba/F3 EpoR-JAK2V617F, luminescence | actives 1.1% (n = 220,000) | AID 1446, 2008 | inhibition, % at 5.6 µM | ATP luminescence;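 active = inhibition above the campaign mean plus 3 SD over all tested compounds, cut at about 24% in these data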;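 note: cytokine-independent growth of Ba/F3 cells driven by EpoR plus mutant JAK2; 0% = DMSO-treated cells and 100% = JAK inhibitor I control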
b-catenin transl = modulators of beta-catenin nuclear translocation, primary screen, imaging, HeLa cells, immunofluorescence, high-content; nuclear translocation activity, % at 5 µM; actives 0.3% (n = 190,000); AID 1665, 2009;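 active = nuclear translocation activity above 50% at 5 µM, with a well cell count of 50 or more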;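 note: per-cell ratio of nuclear to cytoplasmic median beta-catenin stain intensity; plate controls were DMSO negative control for no effect and GSK-3 inhibitor IX positive control for full effect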
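Test system: HeLa cells, endogenous beta-catenin; Compound: single 5 µM dose plus 0.02–20 µM confirmation series; Times: compound exposure 24 h at 37°C; Signal: fluorescence imaging of beta-catenin antibody stain plus DAPI; Read-out: % activation, nuclear-to-cytoplasmic median beta-catenin signal ratio per cell.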
MT stabilize HCS = microtubule stabilizers in HeLa cells, primary screen, imaging, high-content imaging. HeLa tubulin immunostaining HCS, 24 h; share of cells brighter than vehicle mean+2SD. % tubulin-high responders, % at 10 µM. actives 0.83% (n = 200,000);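 active = plate Z-score above 3 for both tubulin-high and condensed-nucleus cell shares, with cell loss under 80%, at 10 µM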;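 note: anti alpha tubulin signal scored within the nucleus-defined area of each cell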
KLF5 inhibitor = KLF5 expression inhibitors, primary screen, DLD-1 cells, luminescence; inhibition, % at 5 µM; DLD-1 KLF5 promoter-luciferase reporter; actives 0.23% (n = 290,000); AID 1700, 2009;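 active = inhibition above a per-plate limit of that plate's mean compound inhibition plus 3 SD, cut at about 60% in these data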;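 note: 0% = DMSO wells and 100% = LY294002 at 200 µM; higher means less KLF5 promoter-driven luciferase light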
BaF3 tox 2 = parental Ba/F3 cell viability inhibition, counter-screen for JAK2V617F inhibitor project, murine pro-B, CellTiter-Glo luminescence; actives 31% (n = 580); shares compounds with Ba/F3 V617F tox; cells kept alive by added IL-3; inhibition, % at 5.6 µM;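 active = cell growth inhibition above the hit limit set in the earlier mutant JAK2 cell screen, cut at about 27% in these data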;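 note: plate controls were DMSO-treated cells for no effect and JAK Inhibitor I control wells for full effect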
JAK2V617F confrm = viability loss in Ba/F3 EpoR-JAK2V617F cells, confirmation, JAK2V617F inhibitor project, cell-based, luminescence, triplicate | CellTiter-Glo luminescence | actives 66% (n = 580) | inhibition, % at 5.6 µM | shares compounds with Ba/F3 V617F tox;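 active = mean inhibition above the hit cutoff derived in the earlier primary screen, cut at about 25% in these data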;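 note: 0% = DMSO-treated cells and 100% = JAK inhibitor I control wells; higher means lower luminescence from reduced cell ATP and viability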
Numbers without * were called inactive; . = no result shown.

SMILES	BaF3 parental	IEC-6 tox	Ba/F3 V617F tox	b-catenin transl	MT stabilize HCS	KLF5 inhibitor	BaF3 tox 2	JAK2V617F confrm
COc1ccc(-c2c[n+]3c4n2CCCCC4=C(c2ccccc2)C3)cc1	5	-11	-1	0	3	-13	.	.
COc1ccc(CC(=O)Nc2ccccc2N2CCCC2)cc1	.	6	.	.	.	-20	.	.
CCOC(=O)c1[nH]c(C)c(C(=O)NC2CCCCC2)c1C	6	6	100*	.	6	-40	-5	-21
COc1ccc(-c2cc(N)n(S(=O)(=O)c3c(F)c(F)c(F)c(F)c3F)n2)cc1OC	23	8	45*	-1	6	20	93*	93*
O=C(CSc1ncc(-c2ccccc2)nn1)NCc1ccco1	7	-2	5	.	3	-46	.	.
CSc1ncc(Cl)c(C(=O)Nc2ccc(NC(C)=O)cc2)n1	-1	4	-6	-2	4	1	.	.
COc1cc(C(=O)Nc2ccccc2NC(=O)c2cc(OC)c(OC)c(OC)c2)cc(OC)c1OC	.	5	.	.	.	-8	.	.
C#CC[N+](C)(C)CC#Cc1ccc(Cl)cc1	18	4	32*	10	11	-2	28*	83*
CCOC(=O)N1CCC(N2C(=O)c3ccccc3C2Nc2ccc(S(=O)(=O)N3CCCCC3)cc2)CC1 (configuration not stated)	7	0	5	-1	5	-16	.	.
O=C(N/N=C/c1cc2c3c(c1O)CCCN3CCC2)c1ccccc1O	5	-5	35*	4	5	5	95*	96*
Oc1ccc(C=Nc2cccc3ncccc23)c(O)c1	16	18	52*	-1	3	-21	-2	-4
CCOC(=O)c1c(NC(=O)C(C)N2CCN(C(=O)c3ccco3)CC2)sc2c1CCCC2 (configuration not stated)	4	-4	28*	.	2	4	-5	-11
COc1cc(/C=C2\SC(=S)N(CC(=O)NC(C)(C)C)C2=O)cc(OC)c1OC	5	5	102*	0	2	-12	-7	9
COCCCN1C(=O)N(c2ccc(F)cc2)C(=O)C1CC(=O)Nc1ccc(OC)cc1 (configuration not stated)	.	4	.	.	.	-11	.	.
O=C(CSc1nc2ncc(Cl)cc2[nH]1)c1ccc2c(c1)OCO2	-3	19	88*	1	.	-7	-5	-10
CCOc1ccc(C(=O)NNC2CC(=O)N(Cc3ccc(Cl)cc3)C2=O)cc1OC (configuration not stated)	2	-1	-3	7	3	-6	.	.
Cc1ccccc1C(=O)NNC(=O)C12CC3CC(CC(C3)C1)C2	-6	2	-3	1	3	4	.	.
Cc1ccc(NC(=S)N(CCCN2CCC(C)CC2)Cc2ccco2)cc1C	14	-4	25*	-2	3	-27	29*	46*
COC(=O)c1[nH]c2ccc(Br)cc2c1NC(=O)CN1CCN(C2CCCCC2)CC1	11	9	46*	.	16	-23	2	4
Cc1nc(Nc2ccc3c(c2)OCCO3)c2oc3ccccc3c2n1	7	20	59*	-1	5	-43	-5	3
CN1C[C@@H]2C[C@@H](C3=Cc4cc(Cl)ccc4OC3)N3CCC[C@@]23C1=O	7	-3	-1	-2	2	-37	.	.
N=c1c2c3c(sc2ncn1Cc1ccco1)CCCCC3	1	4	25*	-6	4	-12	-5	8
Cc1c(C#N)sc2nc(-c3ccccc3)nc(N3CCCC3)c12	-1	7	95*	-1	3	14	-5	-2
